Compound activity deposited in PubChem by The Scripps Research Institute Molecular Screening Center.
OX1R antag-1: antagonists of human orexin 1 receptor. O43613. CHO/OX1R cells, Fluo-8 calcium fluorescence, orexin A. inhibition, % at 5 µM. 330,000 tested, 0.43% active. AID 434989;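 active = inhibition above its plate's threshold, mean inhibition of all tested compounds on the plate plus 3 SD, cut at about 37% in these data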;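 also: 0% = orexin A challenge wells and 100% = SB-334867-A antagonist wells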
TAAR1 ag: human TAAR1 agonism | Q96RJ0 | CHO RD-HGA16 TAAR1, Fluo-8 calcium fluorescence; vehicle wells 0%, saturating PEA agonist 100% | activation, % at 3 µM | 360,000 tested, 0.99% active | AID 624467;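 active = activation above the mean activation of all test compounds in the run plus 3 SD, cut at about 38% in these data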
Target sequence (Q96RJ0 whole entry, looked up): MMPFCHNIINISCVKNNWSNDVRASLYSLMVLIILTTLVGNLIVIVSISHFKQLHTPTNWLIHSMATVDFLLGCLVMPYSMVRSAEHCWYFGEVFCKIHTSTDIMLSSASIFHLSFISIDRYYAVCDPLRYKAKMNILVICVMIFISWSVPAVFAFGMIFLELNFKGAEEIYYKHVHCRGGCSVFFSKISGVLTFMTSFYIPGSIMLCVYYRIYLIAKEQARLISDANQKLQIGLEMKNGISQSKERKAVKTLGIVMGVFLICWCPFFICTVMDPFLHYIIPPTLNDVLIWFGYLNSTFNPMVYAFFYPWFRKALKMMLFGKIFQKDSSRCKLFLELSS
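Repeats: no replicates (n 1) | Material: CHO-derived RD-HGA16 cells with stable Gα16 and human TAAR1 | Technique: Kinetic Fluo-8 calcium fluorescence | Schedule: 17-24 h seeding, 75 min 37 °C dye, 30 min RT | Evaluation: % activation from peak over basal fluorescence ratio, DMSO-to-PEA scaled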
OX1R antag-2: antagonists of human orexin 1 receptor (OX1R); O43613; OX1R-expressing cells, FRET antagonist read-out; inhibition, % at 6.6 µM; 330,000 tested, 1.8% active; in the data active = inhibition mostly above about 38%, no sharp cut-off; inactive = mostly below about 40%;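 also: 0% = agonist challenge alone and 100% = reference antagonist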
TAAR1 antag: antagonists of human TAAR1; Q96RJ0; inhibition, % at 3 µM; CHO RD-HGA16 TAAR1, Fluo-8 calcium fluorescence, antagonist; 360,000 tested, 1.5% active;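 active = inhibition above a per-plate cutoff, the mean inhibition of test compounds on that plate plus 3 SD, cut at about 49% in these data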;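 also: 0% = DMSO plus EC80 beta-PEA response and 100% = DMSO alone without agonist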
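Test system – hTAAR1-expressing CHO RD-HGA16 cells, Gα16-coupled · Also added – β-PEA at EC80 concentration, post-compound challenge · Compound – 3 µM, single point · Incubation – dye loading 75 min at 37 °C, then 30 min room temperature · Measured by – Fluo-8 intracellular calcium dye fluorescence, real-time kinetic reads · Benchmarks – vehicle and agonist controls · Replicates – singlicate, one well per test compound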
GalR3 antag: antagonists of human GalR3 | O60755 | 360,000 tested, 0.44% active | inhibition, % at 3 µM | HEK293 GalR3-CNG cAMP membrane potential fluorescence; galR3 body fused to GalR1 C-terminus;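 active = inhibition above the screen-wide average plus 3 SD, cut at about 13% in these data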;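 also: forskolin and galanin both at EC90 stimulate the cells; cAMP rise reported by CNG channel membrane potential dye signal; 0% = forskolin plus galanin with DMSO and 100% = forskolin alone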
Target sequence (O60755 1-299 limits assumed): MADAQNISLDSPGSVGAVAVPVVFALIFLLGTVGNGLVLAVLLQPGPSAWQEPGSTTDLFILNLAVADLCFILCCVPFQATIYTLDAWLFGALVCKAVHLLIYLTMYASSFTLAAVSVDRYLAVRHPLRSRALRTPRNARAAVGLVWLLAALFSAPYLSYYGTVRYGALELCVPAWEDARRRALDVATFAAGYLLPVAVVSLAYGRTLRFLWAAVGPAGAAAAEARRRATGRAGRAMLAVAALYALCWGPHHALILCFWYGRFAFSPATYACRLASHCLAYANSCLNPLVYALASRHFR
CHO parental Ca: counter-screen: ATP calcium response change in parental CHO cells; parental CHO-K1, ATP-induced calcium, Fluo-8 fluorescence; inhibition, % at 5.6 µM; 330,000 tested, 0.63% active;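 active = inhibition above that plate's mean sample inhibition plus 3 SD, cut at about 26% in these data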;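 also: 0% = ATP-challenged DMSO wells and 100% = DMSO wells without ATP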
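Measured by: calcium-sensitive Fluo-8 fluorescence / Test system: CHO parental line / Controls: ATP-challenged DMSO wells low, unchallenged DMSO wells high / Measure: % inhibition / Compound: single nominal dose of 5.6 µM per compound / Replicates: single well per compound, no replicates / Reagent: ATP as calcium-mobilizing challenge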
* = called active by the depositor; / = no result given. Shown are actives, neighbours in structure and some others; about 4.2% of the full set was active somewhere.

SMILES | OX1R antag-1 | TAAR1 ag | OX1R antag-2 | TAAR1 antag | GalR3 antag | CHO parental Ca
O=C1c2ccccc2C(c2nnnn2Cc2ccccc2)N1Cc1ccc(F)cc1 (stereo unspecified) | / | 1 | / | -15 | -4 | /
CN(C)C(CNc1ccc(S(C)(=O)=O)cc1[N+](=O)[O-])Cc1ccccc1 (stereo unspecified) | -20 | 7 | 43* | -1 | -3 | -21
O=C(Nc1ccc2c(c1)OCO2)c1cc(-c2cccc(O)c2)on1 | 3 | 4 | 53 | -3 | -5 | 6
Cc1ccc(OCCOC(=O)C2CCN(S(=O)(=O)c3ccc(C)c(C)c3)CC2)cc1 | -5 | 2 | 16 | 24 | -2 | 29*
COc1ccc(CN(C)C(=O)c2cccc(Oc3ccccc3)c2)c(OC)c1OC | -16 | 11 | 13 | 54* | -9 | -23
Cc1cc2c([nH]c3ccccc32)c2c1OC(C)(C)C=C2 | -6 | 4 | 24 | -12 | 1 | -11
O=C(N/N=C/c1cn(-c2ccccc2)nc1-c1cccs1)c1ccncc1 | -11 | 12 | 50 | 50* | -3 | -14
CCc1ccc(N/C(N)=N/c2nc(CSc3ccccn3)cc(=O)[nH]2)cc1 | -5 | 8 | 19 | 55* | -4 | -5
COc1ccc2cc3cc(C(=O)NCCN4CCN(Cc5ccccc5)CC4)oc3nc2c1 | -38 | 2 | 61 | 13 | -7 | -33
COc1cc2c(cc1NC(=O)C(C)Sc1ccc(NC(C)=O)cc1)oc1ccccc12 (stereo unspecified) | 16 | 9 | 49 | 50* | 3 | 19
FC(F)(F)c1nc(-c2ccncc2)ncc1-c1nnnn1-c1ccccc1 | -10 | 4 | 15 | 5 | -2 | -23
Cc1c(Nc2cc(N3CCOCC3)c3nonc3c2[N+](=O)[O-])c(=O)n(-c2ccccc2)n1C | -3 | / | 21 | / | / | 5
COc1ccc(C2CC3(CC(C)(C)NC(SC)=N3)Oc3cc(O)cc(C)c32)cc1 (stereo unspecified) | -4 | 51* | -30 | 5 | -10 | -9
COc1ccc(C(=O)OCC(=O)Nc2sccc2C(N)=O)cc1[N+](=O)[O-] | 6 | 29 | 17 | 55* | 3 | -16
O=C(CSc1ccc(-c2cccc([N+](=O)[O-])c2)nn1)N1CCCC1 | -16 | 0 | 72* | -24 | -2 | -15
Cc1cc(NC(=O)c2cc3ccccc3o2)ccc1NC(=O)c1ccccc1 | -22 | 9 | 20 | 28 | -10 | -19
CCOC(=O)C1CCCN(c2ncnc3c2oc2ccccc23)C1 (stereo unspecified) | 55* | 11 | 89* | 25 | -1 | 40*
Brc1ccc2nc(-c3ccco3)c(Cc3ccsc3)n2c1 | / | 0 | / | -15 | -8 | /
O=C(Nc1ccc2ccccc2c1)c1cccc(F)c1 | 5 | -2 | -2 | 13 | -6 | -3
CCc1c(-c2cccc(Cl)c2)ncn1CCc1ccccc1OC | / | 3 | / | 6 | -5 | /
CCCCN(C(=O)c1ccc([N+](=O)[O-])s1)c1c(N)n(CCCC)c(=O)[nH]c1=O | -21 | 8 | 63* | -27 | -2 | -9
CCOC(=O)c1sc(NC(=O)CSc2n[nH]c(-c3ccccc3)n2)c(C#N)c1C | 46* | 18 | 39 | 25 | 1 | 40*
O=C(COC(=O)c1ccc([N+](=O)[O-])o1)Nc1nc2ccccc2s1 | -3 | 1 | 55 | 8 | -2 | 8
O=C(Nc1ccc(Cl)c(C(F)(F)F)c1)NC1CC2CCCC(C1)N2Cc1ccccc1 (stereo unspecified) | 12 | 32 | 3 | -6 | 0 | 37*
CNC(C)C#Cc1ccc2oc3cccc(OC)c3c(=O)c2c1 (stereo unspecified) | -4 | 1 | 48* | 7 | -11 | -20
SMILES | OX1R antag-1 | TAAR1 ag | OX1R antag-2 | TAAR1 antag | GalR3 antag | CHO parental Ca
CN(C)/C=N/c1nc2nccc(-c3ccc(F)cc3)n2n1 | -1 | 1 | 16 | 15 | -3 | -4
CCc1ccccc1-n1cnc2cc(C(=O)O)ccc21 | -14 | 9 | -11 | -1 | 6 | -8
COc1ccc(OCCCC(=O)Nc2cccc(C(C)=O)c2)cc1 | -9 | 2 | 2 | 7 | -11 | 8
CCOC(=O)c1c(NC(=O)COC(=O)CNC(=O)c2ccc(Cl)cc2Cl)sc(C(=O)N(C)C)c1C | -17 | 1 | 10 | -32 | 1 | -17
CCOc1cc(C(=S)N2CCCC2)ccc1OC | 5 | -1 | 0 | -21 | -10 | -14
CC1=C(C(=O)N(C)C)CC(CC(=O)NCCc2ccccn2)C(=O)N1Cc1ccc(F)cc1 (stereo unspecified) | / | 41* | / | -10 | -7 | /
O=C(NCCO)Nc1ccc2nc(-c3ccco3)c(-c3ccco3)nc2c1 | -116 | / | 100* | / | / | -8
COc1ccc2cc3cc(C(=O)N4CCCCCC4)oc3nc2c1 | 2 | / | 57* | / | / | -10
COc1cccc(C(=O)OCCNC(=O)c2cccnc2)c1 | -5 | 0 | 14 | -2 | -6 | -14
O=C(COc1ccc(Cl)cc1)Nc1nc(-c2ccncc2)cs1 | -7 | 12 | 15 | 27 | -2 | -6
COc1ccc(NC(=O)CN(C)C(=O)c2cc(-c3cccs3)nn2-c2ccccc2)cc1 | -24 | 9 | 16 | 55* | -3 | -2
COc1ccc(S(=O)(=O)Nc2ccccc2)cc1 | -17 | 3 | 14 | 7 | -6 | -33
CC(C)N(CCCNC(=O)Cn1c(=O)c2cccn2c2ccccc21)Cc1ccccc1 | 28 | 0 | 66* | -8 | -4 | -21
CC(=O)c1ccc(N=Nc2c(C)[nH][nH]c2=O)cc1 | -11 | 4 | 43 | -5 | 0 | -29
CCCn1nnc(NC(=O)c2ccc([N+](=O)[O-])cc2Cl)n1 | -20 | 4 | 63* | 7 | -4 | -3
Cc1ccc(NS(=O)(=O)c2ccc(C(=O)NCC3CCCO3)cc2)cc1 (stereo unspecified) | -8 | 40* | 29 | -19 | 12 | -4
Cc1ccc(O)c(-c2cc(-c3ccccc3[N+](=O)[O-])[nH]n2)c1 | -9 | 9 | 19 | 57* | -10 | -4
CC(=O)Nc1cccc(N/C(N)=N/c2nc(C)cc(C)n2)c1 | 11 | 1 | 11 | -3 | 7 | -1
